This is a sample that favours compounds with a hit; in the whole collection about 4.1% have one here.
DNA FID counter-1 – compounds displacing fluorescent DNA intercalator, primary screen, artefact control for HCV NS3 helicase inhibitor project, biochemical, FID fluorescence | DNA fluorescent intercalator displacement | inhibition, % at 7.9 µM | 290,000 compounds, 0.17% hits;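 further: 0% = vehicle and 100% = reference compound; higher means more ethidium bromide displaced from hairpin DNA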
MEKK2 mut-MEK5 – MEK5 binding signal on mutant MEKK2 PB1, primary screen, biochemical, multiplex bead flow cytometry, Alexa488-MEK5 | Alexa488-MEK5 binding to MEKK2 mutant | percent response, % at 10 µM | 290,000 compounds, 0.35% hits | AID 1530, 2009; in the data active means percent response above about 24%, passing the limit was not always enough
MEKK3 PB1 HTS – modulators of MEKK3-MEK5 PB1 binding, primary screen, biochemical, wildtype MEKK3, multiplex bead flow cytometry, Alexa488-MEK5; 290,000 compounds, 1.4% hits; bead-based flow cytometry, Alexa488-MEK5 binding to MEKK3; actives lie on both sides; 0 = blocked by unlabeled MEK5, 100 = vehicle; Mitogen-activated protein kinase kinase kinase 3 (Homo sapiens), Q99759; binding response (% of control), % at 10 µM; AID 1529, 2009;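 active means binding response more than 3 SD above or below the average of its plate-row segment, actives on both sides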;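 further: Alexa488 bead fluorescence after subtracting the streptavidin-only scavenger bead signal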
Target sequence (Q99759 whole entry, looked up): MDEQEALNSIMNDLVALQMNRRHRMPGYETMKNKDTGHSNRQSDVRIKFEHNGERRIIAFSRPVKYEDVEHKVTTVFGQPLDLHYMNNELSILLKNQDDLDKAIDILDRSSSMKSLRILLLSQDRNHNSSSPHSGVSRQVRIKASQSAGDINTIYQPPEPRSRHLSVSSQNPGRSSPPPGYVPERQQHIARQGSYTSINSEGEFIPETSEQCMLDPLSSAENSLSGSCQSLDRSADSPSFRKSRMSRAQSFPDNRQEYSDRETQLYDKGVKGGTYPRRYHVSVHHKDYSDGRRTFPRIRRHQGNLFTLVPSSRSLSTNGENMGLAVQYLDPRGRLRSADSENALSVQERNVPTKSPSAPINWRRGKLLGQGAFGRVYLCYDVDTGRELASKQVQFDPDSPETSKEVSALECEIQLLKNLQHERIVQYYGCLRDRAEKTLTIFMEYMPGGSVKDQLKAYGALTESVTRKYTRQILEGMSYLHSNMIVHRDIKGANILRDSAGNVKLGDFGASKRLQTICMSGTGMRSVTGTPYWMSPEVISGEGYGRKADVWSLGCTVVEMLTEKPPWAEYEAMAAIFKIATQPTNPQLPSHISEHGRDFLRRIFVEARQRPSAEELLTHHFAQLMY
NS3 helicase inh – inhibitors of HCV NS3 helicase, primary screen, biochemical, Cy5 molecular beacon fluorescence; 290,000 compounds, 0.56% hits; AID 1800, 2009; inhibition, % at 10.9 µM; NS3 helicase DNA unwinding; Hepatitis C virus NS3 helicase;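 active means inhibition above the mean of all tested compounds plus 3 SD, set per campaign, cut at about 35% in these data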;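 further: 0% = DMSO wells and 100% = thioflavine S control wells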
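assay system = NS3 helicase fragment of HCV | buffer or medium = MOPS pH 6.5, MgCl2, DTT, Tween20, BSA | timing = 60 min unwinding reaction at 25 °C after ATP addition | signal = Cy5 beacon fluorescence read at start and 1 h | read-out basis = % inhibition of unwinding | control set = low DMSO, high thioflavine S at 110 µM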
T cruzi inh – inhibitors of intracellular T. cruzi growth, primary screen, luminescence, NIH3T3 host cells; T. cruzi beta-gal in NIH3T3, 90 h; inhibition, % (concentration not given with the values); 300,000 compounds, 1.4% hits; AID 1885, 2009;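 active means mean inhibition across valid replicates above about 55%, limit read from the data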;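 further: signal also drops with host cell toxicity which is not excluded here; 0% = plate median of DMSO wells and 100% = zero luminescence signal; higher percent means less beta-gal luminescence so fewer parasites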
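Incubation – ≥90 h infection period, 3 h prior cell attachment · System – NIH/3T3 fibroblasts plus reporter T. cruzi · Doses – compound pinned at 50 nL/well, DMSO · Read-out basis – percent inhibition of parasite-derived β-gal signal · Signal – luminescent β-galactosidase signal after 60 min lysis · Also added – 5000 T. cruzi trypomastigotes/well · Medium – Low-serum DMEM with 2% FBS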
MEKK2wt PB1 HTS – modulators of MEK5 binding to wildtype MEKK2, primary screen, biochemical, multiplex bead flow cytometry, Alexa488-MEK5; Mitogen-activated protein kinase kinase kinase 2 (Homo sapiens), Q9Y2U5; Alexa488-MEK5 binding to MEKK2 WT; actives lie on both sides; binding response (% of control), % at 10 µM; 290,000 compounds, 1.1% hits; in the data active means binding response below about 67% or above about 130%
NS3 helicase cf – HCV NS3 helicase inhibitors, retest, confirmation, biochemical, Cy5 molecular beacon fluorescence, triplicate | inhibition, % at 10.9 µM | shares compounds with NS3 helicase inh | NS3 helicase DNA unwinding | 1,600 compounds, 31% hits;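 active means inhibition above the mean of all tested compounds plus 3 SD, cutoff set per campaign, cut at about 36% in these data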
DNA FID counter-2 – compounds displacing fluorescent DNA intercalator, artefact control for HCV NS3 helicase inhibitor project, biochemical, FID fluorescence, triplicate; shares compounds with NS3 helicase inh; DNA fluorescent intercalator displacement; inhibition, % at 7.9 µM; 1,600 compounds, 4% hits;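 further: 0% = vehicle and 100% = reference compound; higher means more displacement of ethidium bromide from the DNA hairpin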
DNA FID DR – compounds displacing fluorescent intercalator from DNA, dose response, counter-screen for HCV NS3 helicase inhibitor project, biochemical, fluorescence; AID 2172, 2009; IC50, µM; shares compounds with NS3 helicase inh; 120 tested, under 10 active; fluorescent intercalator displacement from DNA; call rule not given here
Numbers without * were called inactive; ? = inconclusive; . = no result shown. Unless noted, no stated cut-off is given here; in the data, active means inhibition above about 37%; inactive means the rest.

SMILES	DNA FID counter-1	MEKK2 mut-MEK5	MEKK3 PB1 HTS	NS3 helicase inh	T cruzi inh	MEKK2wt PB1 HTS	NS3 helicase cf	DNA FID counter-2	others
COc1cc(/C=C/c2ccc3cccc(OC)c3n2)c(OC(C)=O)c([N+](=O)[O-])c1	-10	-2	98	4	17	93	.	.
Cc1ccc(C(=O)/C=C/c2ccc(-c3ccccc3[N+](=O)[O-])o2)cc1	-19	-9	86	37*	-15	82	39*	17
COc1cc(/C=C(\C#N)C(=O)Nc2ccc(C(=O)O)cc2)ccc1OC(=O)c1cccc(F)c1	-15	-4	103	47*	-8	93	63*	-24
COc1ccc(C2C(C(C)=O)=C(C)N=c3s/c(=C\c4ccco4)c(=O)n32)c(OC)c1 (stereo not drawn)	-25	-12	68	54*	19	62	-29	-10
Nc1c(C(=O)NCC2CCCO2)sc2nc3c(c(-c4ccco4)c12)CC/C3=C\c1ccco1 (stereo not drawn)	9	-2	100	51*	.	60	88*	19	DNA FID DR=>79
CC(/C=N/n1c(-c2ccco2)n[nH]c1=S)=C\c1ccco1	-16	7	103	51*	-16	108	-2	9
COc1ccc2nc(C)cc(Nc3ccccc3O)c2c1	19	0	102	0	14	108	.	.
Cc1nc2ccccn2c1C(=O)N/N=C/c1ccc2c(c1)OCO2	-14	-2	58	40*	-3	90	-11	3
COc1ccc(C2CC(=O)N3CN(Cc4ccco4)CSC3=C2C#N)cc1 (stereo not drawn)	-36	7	105	33	7	109	.	.
C=CCOc1ccc(C2/C(=C(\O)c3ccc4c(c3)OCCO4)C(=O)C(=O)N2CCCN2CCOCC2)cc1 (stereo not drawn)	-25	4	99	50*	-18	96	3	-8
Cc1cccn2c(=O)c3cc(C(=O)NC4CCCC4)c(=N)n(C4CCCCC4)c3nc12	0	0	101	40*	?	97	-14	18
O=C(C1=C(O)C(=O)N(CC2CCCO2)C1c1ccc(Cl)cc1Cl)c1ccco1 (stereo not drawn)	-44	-11	97	68*	-18	92	-3	-21
O=[N+]([O-])/C(C=Nc1ccccc1O)=C\Nc1ccccc1O	1	6	100	38*	-11	101	-9	19
NC(=S)N/N=C/c1c(O)ccc2ccccc12	4	-12	81	57*	-2	80	7	-1
O=C(O)c1c(C(=O)N2N=C3/C(=C/c4ccccc4)CCCC3C2c2ccccc2)cccc1[N+](=O)[O-] (stereo not drawn)	-33	-9	97	49*	-13	87	69*	-6
COc1ccc(-n2nc3ccc(N)cc3n2)cc1Cl	0	3	107	37*	-42	99	-5	23
Cc1c(C(=O)O)[nH]c2c1C(=O)CC(c1ccc(C(C)(C)C)cc1)C2 (stereo not drawn)	-26	6	102	49*	?	100	29	-25
CN(C1CCCCC1)S(=O)(=O)c1ccc(-c2ccccn2)s1	-21	-5	100	-14	23	98	.	.
C#CCOc1ccc(/C=C2/C(=O)NN(c3ccc(F)cc3)C2=O)cc1OC	-13	4	101	39*	12	101	7	19
Cc1c(C(=O)NNC(=S)Nc2ccc(S(N)(=O)=O)cc2)oc2ccccc12	-31	4	106	38*	7	101	6	8
CCOC(=O)c1c(C)[nH]c(=S)c(C#N)c1-c1ccc(Cl)cc1	-3	-2	95	2	-2	96	.	.
O=C(N/N=C1/CC2CCC1C2)c1cc2ccccc2cc1O (stereo not drawn)	-15	5	101	49*	-33	104	1	-8
Cn1c(=S)[nH]c2sc3c(c2c1=O)CCC(C(C)(C)C)C3 (stereo not drawn)	-11	2	103	43*	6	105	8	-13
COC(=O)c1ccccc1-c1ccc(/C=N/Nc2nc(N3CCCC3)nc(N3CCCC3)n2)o1	-32	-7	98	-35	36	95	.	.
CCC1CCCCN1CCCNC(=O)C1CCN(c2ncnc3c2nc2n3CCCCC2)CC1 (stereo not drawn)	3	-1	97	-3	1	100	.	.
SMILES	DNA FID counter-1	MEKK2 mut-MEK5	MEKK3 PB1 HTS	NS3 helicase inh	T cruzi inh	MEKK2wt PB1 HTS	NS3 helicase cf	DNA FID counter-2	others
CC(NC(=O)c1ccc(N)cc1)c1ccccc1 (stereo not drawn)	-2	2	104	-2	-21	104	.	.
COc1ccc(S(=O)(=O)/N=C2/NC(=O)/C(=C\c3ccco3)S2)cc1	-23	1	97	37*	-2	84	60*	6
O=C(NC1CCCCC1)C(c1cccnc1)N(C(=O)c1csnn1)c1ccccc1 (stereo not drawn)	-22	3	101	-4	6	99	.	.
Cc1nc(C(F)(F)F)c(C(=O)N/N=C(\N)c2ccccn2)s1	-5	-3	97	-4	-15	96	.	.
Cc1cccc(N2C(=O)C(O)=C(C(=O)c3cccs3)C2c2ccccc2)n1 (stereo not drawn)	-26	-2	96	14	11	93	.	.
O=C(NC(Cc1ccccc1)C(=O)O)/C(=C/c1ccc(Br)cc1)NC(=O)c1ccc(Br)o1 (stereo not drawn)	-35	4	101	41*	-1	102	38*	-19
Cn1c(SC2CCCCC2=O)nnc1-c1ccccc1F (stereo not drawn)	-3	-8	94	-24	-4	90	.	.
